Data reported in ChEMBL document CHEMBL4622838, “Deuteration of the farnesyl terminal methyl groups of δ-tocotrienol and its effects on the metabolic stability and ability of inducing G-CSF production” (Bioorg Med Chem, 2020).
Activity calls are given as the source filed them. No cut-off for these calls is given here.

What was measured:
[1] = AUC (0 to last) in CD2F1 mouse at 50 mg/kg, iv measured up to 24 hrs; type: ADME, organism-based; set-up: dose 50 mg/kg, route intravenous, time 0 - last; conditions: in vivo
How it was run: (§1)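 Single IV bolus in CD2F1 mice, emulsified in PBS with 33% PEG400 and 2% tween 80 (150 µL/mouse, 0.22 µm filtered), n = 4 per group. Retro-orbital blood into EDTA-K tubes at 0, 5, 10, 30 min and 1, 2, 4, 6, 12, 24 h. Plasma extracted with methanol/ascorbic acid plus heptane/BHT, internal standard, HPLC-fluorescence.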

[2] = Cmax in CD2F1 mouse at 200 mg/kg, sc measured up to 24 hrs; type: ADME, organism-based; set-up: dose 200 mg/kg, route subcutaneous; conditions: in vivo
How it was run: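 Single subcutaneous dose, 200 mg/Kg, emulsified in PBS with 5% tween 80, 100 µL/mouse, filter-sterilized; n = 4 per group. Retro-orbital blood into EDTA potassium tubes at 0, 7.5, 15, 30 min, 1, 2, 4, 6, 8, 12, 24 h; plasma at -80 °C. Heptane/methanol extraction with internal standard, HPLC-fluorescence; peak concentration taken from the concentration-time profile.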

[3] = AUC (0 to last) in CD2F1 mouse at 200 mg/kg, sc measured up to 24 hrs; type: ADME, organism-based; set-up: dose 200 mg/kg, route subcutaneous, time 0 - last; conditions: in vivo
How it was run: as §1, with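 “SC injection” for “IV bolus”, “5%” for “33% PEG400 and 2%”, “(100” for “(150”, “7.5, 15,” for “5, 10,”, “6, 8,” for “6,”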

[4] = Intrinsic clearance in mouse liver microsomes; type: ADME, Microsome
How it was run: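 Mouse liver microsomes (5 mg protein/mL) in potassium phosphate buffer pH 7.4 with EDTA; compound 1 µM preincubated 30 min at 37 °C, reaction started with NADPH-generating system (NADP⁺, glucose-6-phosphate, MgCl₂, G6PDH); no-NADPH control. Sampled at 5, 15, 30 min into cold acetonitrile with internal standard; percent remaining measured; half-life and clearance calculated; n = 3.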

[5] = Half life in mouse liver microsomes; type: ADME, Microsome
[6] = Metabolic stability in mouse liver microsomes assessed as compound degradation at 1 uM preincubated for 30 mins followed by NADPH addition measured up to 30 mins by HPLC-UV analysis; type: ADME, Microsome; conditions: 0.5 h
How it was run: (§2)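 Mouse liver microsomes (5 mg protein/mL) in 0.2 M potassium phosphate, pH 7.4, with EDTA. Test compound at 1 µM preincubated 30 min at 37 °C, then started with an NADPH-generating system (NADP⁺, Glc-6-PO₄, MgCl₂, G6PDH); controls received buffer in place of NADPH. Sampled at 5, 15 and 30 min into cold acetonitrile containing GT3 internal standard. Percent remaining reported, n = 3.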

[7] = Clearance in CD2F1 mouse at 50 mg/kg, iv measured up to 24 hrs; type: ADME, organism-based; conditions: in vivo
How it was run: (§3)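 Single IV bolus, 50 mg/Kg, emulsified in PBS with 33% PEG400 and 2% tween 80, 150 µL/mouse, filter-sterilized; n = 4 per group. Retro-orbital blood into EDTA potassium tubes at 0, 5, 10, 30 min, 1, 2, 4, 6, 12, 24 h. Plasma extracted with methanol (2% ascorbic acid) and heptane (1% BHT) plus internal standard; HPLC-fluorescence quantitation.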

[8] = Volume of distribution in CD2F1 mouse at 50 mg/kg, iv measured up to 24 hrs; type: ADME, organism-based; conditions: in vivo; how it was run: as §3
[9] = AUC (0 to infinity) in CD2F1 mouse at 50 mg/kg, iv measured up to 24 hrs; type: ADME, organism-based; set-up: dose 50 mg/kg, time infinity, route intravenous; conditions: in vivo; how it was run: as §1
[10] = Plasma concentration in CD2F1 mouse at 200 mg/kg, sc administered as single dose measured after 1 hr by HPLC-fluorescence analysis; type: ADME, organism-based
How it was run: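 Single subcutaneous dose of 200 mg/Kg in CD2F1 mice, emulsified in PBS with 5% tween 80 and filter-sterilized, n = 3–4. Retro-orbital blood drawn at 0 min to 24 h. Plasma mixed with internal standard, methanol containing 2% ascorbic acid and heptane containing 1% BHT. Upper layer dried under N₂, reconstituted in methanol and quantified by HPLC-fluorescence.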

[11] = tested on: Mus musculus; assay: Induction of G-CSF production in CD2F1 mouse at 200 mg/kg, sc by G-CSF ELISA kit method; type: functional, organism-based; conditions: TDE = time-dependent effect
How it was run: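 CD2F1 mice, subcutaneous dose of 0.5 mM/Kg (200 mg/Kg) emulsified in PBS with 5% tween 80, n = 3–4. Blood taken into EDTA-K tubes at 8, 12, 24 and 48 h. Plasma spun at 1200 rpm, 15 min, 4 °C and held at −80 °C. G-CSF measured by mouse ELISA, each sample run in duplicate and averaged, with a standard curve on every plate.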

[12] = tested on: Mus musculus; assay: Induction of G-CSF production in CD2F1 mouse at 200 mg/kg, sc pretreated with ketoconazole after 24 hrs by G-CSF ELISA kit method; type: functional, organism-based
How it was run: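 CD2F1 mice received ketoconazole in corn oil (5 mg/250 µL/mouse) by oral gavage at 26, 14 and 2 h before drug. Drug then given subcutaneously at 200 mg/Kg in 5% tween 80/PBS, n = 3. Plasma collected at 8 and 24 h. G-CSF measured by ELISA in duplicate against a per-plate standard curve.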

[13] = Metabolic stability in mouse live microsomes assessed as compound degradation in absence of NADPH; type: ADME, Liver, Microsome; how it was run: as §2

SMILES	AUClast [1] [ng·h/mL]	Cmax [2] [ng/mL]	AUClast [3] [ng·h/mL]	CLH [4] [µL/min/mg]	t1/2 [5] [h]	Stability [6]	CL [7] [mL/min/kg]	Vd [8] [L/kg]	AUC [9] [ng·h/mL]	concentration at 1 h [10] [ng/mL]	Activity [11]	Activity ([11]; tested as the 2H-labelled form)	Activity [12]	Activity ([12]; tested as the 2H-labelled form)	Stability [13]
CC(C)=CCC/C(C)=C/CC/C(C)=C/CC[C@]1(C)CCc2cc(O)cc(C)c2O1 [DELTA-TOCOTRIENOL]	32804	810	10314	5260	1.778	Unstable	24.92	20.7	33456	800 to 1000	Tde	Tde	Active	Active	Stable
[2H]C([2H])([2H])C(=CCC/C(C)=C/CC/C(C)=C/CC[C@]1(C)CCc2cc(O)cc(C)c2O1)C([2H])([2H])[2H]	34213	970	11354	3580	2.642	Unstable	23.3	21.3	35707	800 to 1000					Stable
